# Published values from different studies.
# Each line is one published result; the experiments were not run side by side.
# Observed: cell growth or viability
Structure (SMILES),cell line,test,setting,endpoint,value
N.N.O=C([O-])C1(C(=O)[O-])CCC1.[Pt+2],Vero,MTT,48 h,IC50,506000 nM
COc1c(C)c2c(c(O)c1C/C=C(\C)CCC(=O)O)C(=O)OC2,MDA-MB-436,,,IC50,1120 nM
N.N.[Cl][Pt][Cl],Vero,MTT,48 h,IC50,63100 nM
Cn1cc2cc(C(F)(F)c3nnc4ccc(-c5cnn(C6CC6)c5)nn34)c(F)cc2n1,MKN-45,CCK-8,72 h,IC50,12 nM
Cc1sc2c(c1C)C(c1ccc(Cl)cc1)=N[C@@H](CC(N)=O)c1nnc(C)n1-2,MP41,ATP luminescence,72 h,IC50,153 nM
O=C(Nc1ccc(Cl)cc1)Nc1cccc(-c2cn(Cc3ccc(Br)cc3)nn2)c1,NCI-H1299,CCK-8,"50 µM, 72 h",viability,76.7%
CC[C@@]1(O)C(=O)OCc2c1cc1n(c2=O)Cc2cc3ccccc3nc2-1,MP41,ATP luminescence,72 h,IC50,117 nM
COc1cc(C(=O)c2nc(-c3cccc4[nH]ccc34)c(Br)[nH]2)cc(OC)c1OC,M14,MTS,72 h,IC50,> 1000 nM
O=C(NCc1ccccc1)c1cn(Cc2ccc(C(F)(F)F)cc2)c2ccc(Oc3ccccc3)cc2c1=O,HCC70,,72 h,CC50,20500 nM
COc1cc(C(=O)c2nc(-c3c[nH]c4cccc(C)c34)c[nH]2)cc(OC)c1OC,M14,MTS,72 h,IC50,167 nM
CC(=O)N[C@H]1[C@@H](O[C@@H]2O[C@H](C[C@@H](O)[C@H]3O[C@@H](n4ccc(=O)[nH]c4=O)[C@H](O)[C@@H]3O)[C@H](O)[C@H](O)[C@H]2NC(=O)/C=C/CCCCCCCCCC(C)C)O[C@H](CO)[C@@H](O)[C@@H]1O,SK-BR-3,WST-1,,IC50,110 nM
